Laboratory results: ChEMBL document CHEMBL4118164, “Discovery of (E)-1-amino-4-phenylbut-3-en-2-ol derivatives as novel neuraminidase inhibitors” (Bioorg Med Chem Lett, 2018)

target: Neuraminidase (Influenza A virus, UniProt B4URF0); test: Inhibition of Influenza A H1N1 virus neuraminidase activity preincubated for 2 mins followed by MUNANA substrate addition measured after 30 mins by […]
Procedure, shortened: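 Test compounds were dissolved in DMSO as stock solutions and diluted with assay buffer to four concentrations, spaced tenfold apart. Neuraminidase inhibition was measured with a commercial neuraminidase-inhibitor screening kit using a fluorescent read-out. IC50 values are means of three or more experiments.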

Neuraminidase, sequence (B4URF0 whole entry): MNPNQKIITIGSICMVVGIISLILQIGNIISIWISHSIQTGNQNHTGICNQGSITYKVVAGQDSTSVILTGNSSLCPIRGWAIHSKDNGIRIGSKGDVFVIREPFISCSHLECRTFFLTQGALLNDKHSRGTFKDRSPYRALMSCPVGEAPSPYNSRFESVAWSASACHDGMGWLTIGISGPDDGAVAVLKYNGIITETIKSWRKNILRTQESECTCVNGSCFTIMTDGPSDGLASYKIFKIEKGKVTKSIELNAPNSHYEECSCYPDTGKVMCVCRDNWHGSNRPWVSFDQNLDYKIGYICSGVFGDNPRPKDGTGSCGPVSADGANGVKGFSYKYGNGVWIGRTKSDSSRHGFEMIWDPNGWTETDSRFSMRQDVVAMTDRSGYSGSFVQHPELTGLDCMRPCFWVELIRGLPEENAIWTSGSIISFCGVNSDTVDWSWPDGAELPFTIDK

Structure (SMILES) | IC50 [µM]
COC(=O)c1ccc(S(=O)(=O)NCC(O)/C=C/c2ccccc2)cc1 (stereo unspecified) | 13.3
COc1ccccc1S(=O)(=O)NCC(O)/C=C/c1ccccc1 (stereo unspecified) | 8
O=S(=O)(NCC(O)/C=C/c1ccccc1)c1ccc(F)cc1 (stereo unspecified) | 7.9
NCC(O)/C=C/c1ccccc1 (stereo unspecified) [listing 1 of 2 here] | 207
O=S(=O)(NCC(O)/C=C/c1ccccc1)c1ccc(Br)cc1 (stereo unspecified) | 9.4
COc1ccc(S(=O)(=O)NCC(O)/C=C/c2ccccc2)cc1 (stereo unspecified) | 6.4
NCC(O)c1ccsc1 (stereo unspecified) | 8900
CC(C)(C)OC(=O)NCC(O)/C=C/c1ccccc1 (stereo unspecified) | 106
OC(/C=C/c1ccccc1)CN(Cc1ccc(C(F)(F)F)cc1)Cc1ccc(C(F)(F)F)cc1 (stereo unspecified) | 32.8
CC(C)(C)OC(=O)/N=C(\NCC(O)/C=C/c1ccccc1)NC(=O)OC(C)(C)C (stereo unspecified) | 103
COc1cccc(S(=O)(=O)NCC(O)/C=C/c2ccccc2)c1 (stereo unspecified) | 7.2
COC(=O)c1ccc(C(=O)NCC(/C=C/c2ccccc2)OC(=O)c2ccc(C(=O)OC)cc2)cc1 (stereo unspecified) | 40.5
COc1cccc(C(O)CN)c1 (stereo unspecified) | 6100
NCC(O)c1ccccc1 (stereo unspecified) | 870
N#Cc1ccc(C(=O)NCC(/C=C/c2ccccc2)OC(=O)c2ccc(C#N)cc2)cc1 (stereo unspecified) | 33
Cc1ccc(C(=O)NCC(/C=C/c2ccccc2)OC(=O)c2ccc(C)cc2)cc1 (stereo unspecified) | 61.5
O=S(=O)(NCC(O)/C=C/c1ccccc1)c1ccccc1 (stereo unspecified) | 7.6
O=S(=O)(NCC(O)/C=C/c1ccccc1)c1ccc(OCc2ccccc2)cc1 (stereo unspecified) | 11.1
OC(/C=C/c1ccccc1)CN(Cc1ccccc1)Cc1ccccc1 (stereo unspecified) | 41.5
N#Cc1ccc(S(=O)(=O)NCC(O)/C=C/c2ccccc2)cc1 (stereo unspecified) | 11.4
Cc1ccc(S(=O)(=O)NCC(O)/C=C/c2ccccc2)cc1 (stereo unspecified) | 7.6
NCC(O)/C=C/c1ccccc1 (stereo unspecified) [listing 2 of 2 here] | 214
N#Cc1ccc(CN(Cc2ccc(C#N)cc2)CC(O)/C=C/c2ccccc2)cc1 (stereo unspecified) | 49.8
O=S(=O)(NCC(O)/C=C/c1ccccc1)c1ccc(Cl)cc1 (stereo unspecified) | 9.2
COc1ccccc1C(O)CN (stereo unspecified) | 5200
Cc1ccc(CN(Cc2ccc(C)cc2)CC(O)/C=C/c2ccccc2)cc1 (stereo unspecified) | 50.7
